ChEMBL document CHEMBL1132972, “Pyrrolidine inhibitors of human cytosolic phospholipase A(2)” (J Med Chem, 2000)

How the values were obtained:
THP-1 [1] = assay: Inhibition of arachidonic acid production from THP-1 cells stimulated with A-23187 using cellular assay; format: functional, cell-based; conditions: Homo sapiens
Summary of the method: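 DMSO-differentiated THP-1 cells (1.3% DMSO for 2 days in RPMI 1640/10% FCS), washed with PBS, held in Hanks' saline pH 7.6 plus 0.1% BSA. Preincubated with inhibitor 15 min at 37 °C, then stimulated with 3 µM calcium ionophore A23187 for 20 min at 37 °C. Arachidonic acid release measured; IC50, mean ± SD, n=3 independent determinations.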

[2] = biological target: T1, Cytosolic phospholipase A2 (Homo sapiens, UniProt P47712); assay: Inhibition of Human cPLA2 alpha using Enzyme assay(PC/DOG assay)
T1 sequence (P47712 whole entry): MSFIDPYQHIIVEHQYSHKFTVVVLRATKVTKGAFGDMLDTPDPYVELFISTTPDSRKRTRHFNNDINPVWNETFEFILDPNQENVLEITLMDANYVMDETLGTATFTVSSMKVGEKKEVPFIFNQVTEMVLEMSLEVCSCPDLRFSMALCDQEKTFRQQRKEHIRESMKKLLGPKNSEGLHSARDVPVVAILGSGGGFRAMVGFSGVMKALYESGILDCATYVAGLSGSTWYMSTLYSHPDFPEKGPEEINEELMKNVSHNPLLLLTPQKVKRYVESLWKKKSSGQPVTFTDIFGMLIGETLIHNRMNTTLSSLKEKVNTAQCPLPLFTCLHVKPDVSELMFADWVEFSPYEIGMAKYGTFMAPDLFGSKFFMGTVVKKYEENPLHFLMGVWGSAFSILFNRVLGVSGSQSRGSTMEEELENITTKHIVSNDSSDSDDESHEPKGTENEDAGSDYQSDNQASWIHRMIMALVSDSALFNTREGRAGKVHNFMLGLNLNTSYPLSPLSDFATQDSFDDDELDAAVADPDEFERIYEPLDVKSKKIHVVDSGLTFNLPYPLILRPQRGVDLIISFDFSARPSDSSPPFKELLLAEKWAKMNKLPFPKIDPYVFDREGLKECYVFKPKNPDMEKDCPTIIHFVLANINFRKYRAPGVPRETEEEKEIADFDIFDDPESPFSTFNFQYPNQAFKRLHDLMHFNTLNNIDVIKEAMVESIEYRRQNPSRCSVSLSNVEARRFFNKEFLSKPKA

THP-1 [3] = assay: Effect on production of eicosanoids from THP-1 cells stimulated with A-23187 using cellular assay on PGE-2, LTC-4; format: functional, cell-based; conditions: Homo sapiens
Summary of the method: (§1)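 THP-1 cells grown in RPMI 1640 with 10% FCS, differentiated with 1.3% DMSO for 2 days, PBS-washed, suspended in Hanks' saline pH 7.6 with 0.1% BSA. Inhibitor preincubation 15 min at 37 °C, then 3 µM A23187 for 20 min at 37 °C. Stopped on ice; supernatant LTC4 and PGE2 measured by radio immunoassay and enzyme immunoassay. IC50, mean ± SD of three independent determinations.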

THP-1 [4] = assay: Effect of pyrrolidine derivatives on production of eicosanoids from THP-1 cells stimulated with A-23187 using cellular assay on PGE-2, LTC-4; format: functional, cell-based; conditions: Homo sapiens; summary of the method: as §1
THP-1 [5] = assay: Effect on production of eicosanoids from THP-1 cells stimulated with A-23187 using cellular assay on PGE-2; format: functional, cell-based; conditions: Homo sapiens; summary of the method: as §1
THP-1 [6] = assay: Effect of pyrrolidine derivatives on production of eicosanoids from THP-1 cells stimulated with A-23187 using cellular assay on LTC-4; format: functional, cell-based; conditions: Homo sapiens; summary of the method: as §1

| SMILES | IC50 (THP-1 [1]) [µM] | IC50 [2] [µM] | IC50 (THP-1 [3]) [µM] | IC50 (THP-1 [4]) [µM] | IC50 (THP-1 [5]) [µM] | IC50 (THP-1 [6]) [µM] |
| --- | --- | --- | --- | --- | --- | --- |
| CC(C)CN(Cc1ccccc1-c1ccccc1)[C@@H]1C[C@@H](CNC(=O)/C=C/c2ccc(/C=C3\SC(=O)NC3=O)cc2)N(C(=O)c2ccccc2C(=O)c2ccc(F)cc2F)C1 | 0.022 |  | 0.031 | 0.013 |  |  |
| CC(C)CN(Cc1ccccc1-c1ccccc1)[C@@H]1C[C@@H](CNC(=O)/C=C/c2ccc(/C=C3\SC(=O)NC3=O)cc2)N(C(=O)c2ccccc2C(=O)c2ccc(F)cc2)C1 | 0.052 |  |  |  |  |  |
| CC(C)CN(Cc1ccccc1-c1ccccc1)[C@@H]1C[C@@H](CNC(=O)c2ccc(/C=C3\SC(=O)NC3=O)cc2)N(C(=O)c2ccccc2C(=O)c2ccc(F)cc2F)C1 | 0.047 | 0.0062 |  |  |  |  |
| CC(C)Cc1cccc(-c2ccccc2C(C)C)c1O[C@@H]1C[C@@H](CNC(=O)c2ccc(/C=C3\SC(=O)NC3=O)cc2)N(C(=O)c2ccccc2C(=O)c2ccc(F)cc2F)C1 | 0.055 | 0.0021 |  |  |  |  |
| CC(C)Cc1cccc(-c2ccccc2C(C)C)c1O[C@@H]1C[C@@H](CNC(=O)c2ccc(/C=C3\SC(=O)NC3=O)cc2)N(C(=O)c2ccccc2C(=O)c2ccc(F)cc2)C1 | 0.092 | 0.0053 |  |  |  |  |
| CC(C)CN(Cc1ccccc1-c1ccccc1)[C@@H]1C[C@@H](CNC(=O)c2ccc(/C=C3\SC(=O)NC3=O)cc2)N(C(=O)c2ccccc2C(=O)c2ccc(F)cc2)C1 | 0.18 | 0.021 |  |  |  |  |
| CC(C)Cc1cccc(Br)c1O[C@@H]1C[C@@H](CNC(=O)c2ccc(/C=C3\SC(=O)NC3=O)cc2)N(C(=O)c2ccccc2C(=O)c2ccc(F)cc2)C1 | 0.3 | 0.038 |  |  |  |  |
| O=C1NC(=O)/C(=C/c2ccc(C(=O)NC[C@@H]3C[C@@H](OCc4ccccc4-c4ccccc4)CN3C(=O)c3ccccc3C(=O)c3ccc(F)cc3)cc2)S1 | 0.32 | 0.078 | 0.26 | 0.26 |  |  |
| O=C1NC(=O)/C(=C/c2ccc(C(=O)NC[C@@H]3C[C@@H](SCc4ccccc4-c4ccccc4)CN3C(=O)c3ccccc3C(=O)c3ccc(F)cc3)cc2)S1 | 0.25 |  |  |  |  |  |

Further lines, results first:

| IC50 (THP-1 [1]) [µM] | IC50 [2] [µM] | IC50 (THP-1 [3]) [µM] | IC50 (THP-1 [4]) [µM] | IC50 (THP-1 [5]) [µM] | IC50 (THP-1 [6]) [µM] | SMILES |
| --- | --- | --- | --- | --- | --- | --- |
| 0.66 | 0.083 |  |  |  |  | O=C1NC(=S)S/C1=C\c1ccc(C(=O)NC[C@@H]2C[C@@H](Oc3ccccc3-c3ccccc3)CN2C(=O)c2ccccc2C(=O)c2ccc(F)cc2)cc1 |
| 0.7 | 0.09 |  |  |  |  | O=C1NC(=S)S/C1=C\c1ccc(C(=O)NC[C@@H]2C[C@@H](OCc3ccccc3-c3ccccc3)CN2C(=O)c2ccccc2C(=O)c2ccc(F)cc2)cc1 |
| 0.23 | 0.049 |  |  |  |  | O=C1NC(=O)/C(=C/c2ccc(C(=O)NC[C@@H]3C[C@@H](OCc4ccccc4-c4ccccc4)CN3C(=O)c3ccccc3C(=O)c3ccc(F)cc3F)cc2)S1 |
| 0.4 | 0.072 |  |  |  |  | O=C1NC(=S)S/C1=C\c1ccc(C(=O)NC[C@@H]2C[C@@H](SCc3ccccc3-c3ccccc3)CN2C(=O)c2ccccc2C(=O)c2ccc(F)cc2)cc1 |
| 5.9 | > 10 |  |  |  |  | O=C1NC(=O)/C(=C/c2ccc(C(=O)NC[C@@H]3C[C@@H](OCc4ccccc4-c4ccccc4)CN3C(=O)c3cccc(C(=O)c4ccccc4)c3)cc2)S1 |
| 5.5 | > 10 |  |  |  |  | O=C1NC(=O)/C(=C/c2ccc(C(=O)NC[C@@H]3C[C@@H](OCc4ccccc4-c4ccccc4)CN3C(=O)c3ccc(C(=O)c4ccccc4)cc3)cc2)S1 |
| 0.31 |  |  |  | 0.21 |  | O=C1NC(=O)/C(=C/c2ccc(C(=O)NC[C@@H]3C[C@@H](Oc4ccccc4-c4ccccc4)CN3C(=O)c3ccccc3C(=O)c3ccc(F)cc3)cc2)S1 |
| 0.67 | 0.165 |  |  | 0.41 | 0.37 | O=C1NC(=O)/C(=C/c2ccc(C(=O)NC[C@@H]3C[C@@H](OCc4ccccc4-c4ccccc4)CN3C(=O)c3ccccc3C(=O)c3ccccc3)cc2)S1 |
| > 10 |  | 0.0036 | > 10 |  |  | COc1ccc2c(c1)c(CC(=O)O)c(C)n2C(=O)c1ccc(Cl)cc1 [INDOMETHACIN] |
| 0.22 | 0.022 |  |  |  |  | CC(C)Cc1cccc(Br)c1O[C@@H]1C[C@@H](CNC(=O)c2ccc(/C=C3\SC(=O)NC3=O)cc2)N(C(=O)c2ccccc2C(=O)c2ccc(F)cc2F)C1 |
